Assay [1] can be described thus: Inhibitory concentration of the drug against the cytopathic effect for E-377 strain of herpes simplex virus-1 (HSV-1) in human HFF cells. Type of assay: functional, cell-based. In a few lines: (§1)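 HFF CPE assay: low-passage cells seeded 24 h before in MEM + 10% FBS, switched to MEM + 2% FBS. Drug added in triplicate, serially diluted 1:5, plus HSV-1 or HSV-2 at 1000 PFU/well; 3 days at 37 °C in CO2. Staining with 0.1% crystal violet, read at 620 nm. Value is concentration (µM) reducing CPE by 50%.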

Assay [2] can be described thus: Inhibitory concentration of the drug against the cytopathic effect for MS strain of herpes simplex virus-2 (HSV-2) in human HFF cells. In kind it is functional, cell-based. In short, it runs like this:
as §1

Assay [3] in a line: Inhibitory concentration of the drug against the cytopathic effect for ellen strain of […] in human HFF cells. In kind it is functional, cell-based.
Assay [4] is filed under the species Homo sapiens. The experiment in a line: Concentration of the drug required to reduce the proliferation of human foreskin fibroblast cells. Type of assay: functional. In a few lines: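 HFF cells seeded 24 h before in MEM + 10% FBS; drugs serially diluted 1:5 in MEM + 10% FBS over 100 µg/mL to 0.03 µg/mL, 72 h at 37 °C in CO2; cells trypsinized and counted on a Coulter counter; value is concentration (µM) reducing proliferation to 50% of untreated controls.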

The species named for assay [5] is Homo sapiens. Put plainly: Concentration of the drug required to reduce the uptake of neural red stain by uninfected cell monolayers (HFF). In kind it is functional. In short, it runs like this: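 HFF cells plated 24 h before assay at 2.5×10^4 cells/well; drug added in 1:5 serial dilution, incubated 7 days at 37 °C in CO2; 0.01% neutral red in DPBS 1 h, washed, dye extracted with 50% EtOH/1% acetic acid, OD 550 nm; value is concentration (µM) reducing uptake to 50% of untreated uninfected controls.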

Assay [6] deals with Human cytomegalovirus (Human herpesvirus 5). Put plainly: Inhibitory concentration of the drug against the cytopathic effect for AD169 strain of human cytomegalovirus (HCMV) in human HFF cells.
The test system of another assay is Raji. Put plainly: Inhibitory concentration of the drug against the antigen production against P3HR-1 strain of epstein barr virus-2 (EBV) in Raji cells. In kind it is functional, cell-based. The note with it: Homo sapiens. In a few lines:
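Raji cells infected with EBV P3HR-1; drug added after adsorption (45 min, 37 °C) and washing, then 2 days in complete medium. Cells counted, smears stained with monoclonal antibodies to early antigen components and VCA plus fluorescent detection; positive cells counted. Value is concentration (µM) reducing antigen production to 50% of untreated infected controls.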

The structures appear in SMILES notation. A value given as a limit tells only on which side of the number the result lay.

In the case of `O=c1[nH]c(=O)n([C@H]2C[C@H](O)[C@@H](CO)O2)cc1/C=C/I`, the concentration giving a half-maximal response (EC50) amounted to 0.02 µM in assay [1], 2.21 µM in assay [2], 0.01 µM in assay [3] and 24.8 µM in assay [6]. The IC50 in the assay filed under Homo sapiens [4] is 4.4 µM; in the assay listed under Homo sapiens [5], 86 µM.
For `[N-]=[N+]=NC(CI)c1cn([C@H]2C[C@H](O)[C@@H](CO)O2)c(=O)[nH]c1=O` (stereo partly specified), the half-maximal effective concentration (EC50) in assay [1] was 0.5 µM; in assay [2], 13.2 µM; in assay [3], 12.3 µM; in the assay on Raji it was 4 µM; in assay [6], greater than 118 µM. The concentration for half-maximal inhibition (IC50) in the assay filed under Homo sapiens [4] was 76 µM; in the assay filed under Homo sapiens [5], greater than 118 µM.
On to `COC(C)c1cn([C@H]2C[C@H](O)[C@@H](CO)O2)c(=O)[nH]c1=O` (stereo partly specified), for which the EC50 was 1.7 µM in assay [1], 1 µM in assay [2], greater than 87 µM in assay [3] and 5.9 µM in assay [6]. Moreover, the IC50 in the assay listed under Homo sapiens [4] was 330 µM; in the assay filed under Homo sapiens [5], greater than 175 µM.
For the compound `[N-]=[N+]=NC(CCl)c1cn([C@H]2C[C@H](O)[C@@H](CO)O2)c(=O)[nH]c1=O` (stereo partly specified), the EC50 was 0.06 µM in assay [1]; 6.6 µM in assay [2]; 4.5 µM in assay [3]; 11.1 µM in the assay with Raji; greater than 150 µM in assay [6]. In addition, the IC50 in the assay filed under Homo sapiens [4] was greater than 300 µM; in the assay listed under Homo sapiens [5], greater than 150 µM.
For the compound `CC(N=[N+]=[N-])c1cn([C@H]2C[C@H](O)[C@@H](CO)O2)c(=O)[nH]c1=O` (stereo partly specified), the EC50 was greater than 170 µM in assay [1], greater than 170 µM in assay [2], greater than 67 µM in assay [3] and greater than 170 µM in assay [6]. The IC50 in the assay listed under Homo sapiens [4] was 81 µM; in the assay filed under Homo sapiens [5], greater than 170 µM.
As for `[N-]=[N+]=NC(CBr)c1cn([C@H]2C[C@H](O)[C@@H](CO)O2)c(=O)[nH]c1=O` (stereo partly specified), the 50% effective concentration (EC50) in assay [1] was 6.4 µM; in assay [2], 2.9 µM; in assay [3], 4 µM; with Raji it was 9.3 µM; in assay [6], greater than 130 µM. In addition, the IC50 in the assay filed under Homo sapiens [4] was 91 µM; in the assay listed under Homo sapiens [5], greater than 130 µM.
Consider `CC(N)c1cn([C@H]2C[C@H](O)[C@@H](CO)O2)c(=O)[nH]c1=O` (stereo partly specified), for which the concentration for a half-maximal effect (EC50) was greater than 100 µM in assay [1]; greater than 100 µM in assay [2]; greater than 250 µM in assay [3]; 44.6 µM in the assay with Raji; greater than 125 µM in assay [6]. For the same compound, the concentration for half-maximal inhibition (IC50) is greater than 250 µM in the assay listed under Homo sapiens [4] and greater than 125 µM in the assay listed under Homo sapiens [5].
As for `Nc1nc2c(ncn2COCCO)c(=O)[nH]1` [ACYCLOVIR], the values for the concentration giving a half-maximal response (EC50) (in assay [1]; in assay [2]; in the assay on Raji) were 0.04 µM, 0.09 µM and 2.9 µM, respectively. For the same compound, the half-inhibitory concentration (IC50) in the assay filed under Homo sapiens [4] and in the assay filed under Homo sapiens [5] was greater than 440 µM each time.
For the compound `CCc1cn([C@H]2C[C@H](O)[C@@H](CO)O2)c(=O)[nH]c1=O` [EDOXUDINE], the EC50 in assay [1] came out at 0.6 µM; in assay [2], 1.5 µM; in assay [3], 66.4 µM; with Raji it was 12.1 µM; in assay [6], 0.9 µM. In addition, the IC50 in the assay filed under Homo sapiens [4] is 115 µM; in the assay filed under Homo sapiens [5], greater than 195 µM.
Take `Nc1nc2c(ncn2COC(CO)CO)c(=O)[nH]1` [GANCICLOVIR]: the half-maximal inhibitory concentration (IC50) in the assay listed under Homo sapiens [4] was 168 µM; in the assay listed under Homo sapiens [5], greater than 390 µM. Also, the 50% effective concentration (EC50) in assay [6] turned out to be 0.5 µM.

Source of the values: ChEMBL document CHEMBL1126774, “Synthesis and antiviral activity of novel 5-(1-azido-2-haloethyl) and 5-(1-azido-, amino-, or methoxyethyl) analogs of 2'-deoxyuridine” (J Med Chem, 1993).
